pIC50: −log10 of the molar value. Activity calls are given as the source filed them. The calls are words filed in the database; no cut-off is given here.
Tests used:
[1] = target: T1, Tyrosine-protein phosphatase non-receptor type 1 (Homo sapiens) (UniProt P18031); assay: (§1) Inhibition of PTP1B (1 to 298 residues) (unknown origin) using DifMUP as substrate preincubated for 30 mins followed by substrate addition and measured after 30 mins by fluorescence assay
T1 sequence (whole entry): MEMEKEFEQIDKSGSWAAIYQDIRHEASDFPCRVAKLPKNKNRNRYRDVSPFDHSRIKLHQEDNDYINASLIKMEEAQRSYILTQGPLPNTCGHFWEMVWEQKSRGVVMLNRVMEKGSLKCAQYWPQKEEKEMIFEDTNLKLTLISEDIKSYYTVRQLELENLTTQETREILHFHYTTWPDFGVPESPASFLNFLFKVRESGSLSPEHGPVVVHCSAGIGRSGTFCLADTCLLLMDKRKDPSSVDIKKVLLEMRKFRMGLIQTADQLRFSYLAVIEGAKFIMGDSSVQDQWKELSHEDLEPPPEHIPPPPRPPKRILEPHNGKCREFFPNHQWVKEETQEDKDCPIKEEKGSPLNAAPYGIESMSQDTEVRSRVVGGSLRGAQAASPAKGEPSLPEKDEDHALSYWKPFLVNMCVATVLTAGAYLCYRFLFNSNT
Summary of the method: (§2)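 PTP1B catalytic domain (aa 1–298, 5 nM final) preincubated with compound (diluted in DMSO) 30 min at RT in the dark. DifMUP (30 μM final) added, 30 min at RT. Stopped with H2O2 (0.5% final), 30 min RT. Fluorescence read at Ex 360/Em 450 nm. Buffer: 50 mM citrate pH 6.0, 100 mM NaCl, 1 mM EDTA, 0.1 mM DTT, 0.01% Brij35.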

[2] = Effect on fluorescence read out during PTP1B enzymatic reaction compound treated post enzyme-substrate reaction and susequent H2O2-mediated enzyme deactivation
Summary of the method: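 Read-out counter assay. PTP1B (aa 1–298) turned over DifMUP first, then the enzyme was deactivated with H2O2 and compound added. A drop in fluorescence (Ex 360/Em 450 nm) marks interference with the read-out. Concentration–response format.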

[3] = target: T2, Tyrosine-protein phosphatase non-receptor type 1 (Homo sapiens, UniProt P18031); assay: Competitive inhibition of PTP1B (1 to 298 residues) (unknown origin) using 30 uM DifMUP as substrate preincubated for 30 mins followed by substrate addition and measured after 30 mins by fluorescence assay; summary of the method: as §2
T2 sequence (P18031 whole entry): T1 sequence (whole entry)

[4] = Intrinsic redox activity of compound after 60 mins in presence of resazurin/DTT
[5] = target: T2, Tyrosine-protein phosphatase non-receptor type 1; assay: as §1; summary of the method: as §2
[6] = target: T2, Tyrosine-protein phosphatase non-receptor type 1; assay: Competitive inhibition of PTP1B (1 to 298 residues) (unknown origin) using 60 uM DifMUP as substrate preincubated for 30 mins followed by substrate addition and measured after 30 mins by fluorescence assay
Summary of the method: (§3)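 PTP1B aa 1–298 (5 nM final) preincubated with compound 30 min at RT in the dark, then DifMUP added, 30 min at RT. Stopped with 0.5% final H2O2, 30 min. Fluorescence read at Ex 360/Em 450 nm. Buffer: citrate pH 6.0, NaCl, EDTA, DTT, Brij35.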

[7] = target: T1, Tyrosine-protein phosphatase non-receptor type 1 (Homo sapiens); assay: Reversible inhibition of PTP1B (1 to 298 residues) (unknown origin) using 10 fold excess DifMUP as substrate preincubated for 30 mins followed by substrate addition and measured after 30 mins by fluorescence assay
[8] = target: T2, Tyrosine-protein phosphatase non-receptor type 1; assay: Competitive inhibition of PTP1B (1 to 298 residues) (unknown origin) using 15 uM DifMUP as substrate preincubated for 30 mins followed by substrate addition and measured after 30 mins by fluorescence assay; summary of the method: as §3
[9] = Self-aggregating behavior of compound at 32 to 500 uM by 1D-1H NMR method; format: physicochemical
Summary of the method: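 Self-association check by 1D 1H NMR. Dilution series from 500 to 32 μM compound in 5 mM TRIS pH 7.4, 50 mM NaCl, 5% DMSO-d6. Concentration-dependent shifts of aromatic resonances were monitored.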

Row | inhibition [1] | Activity [2] | pIC50 [5] | Structure (SMILES) | other results
1 | Active | – | – | CN(C)c1ccc2nc3ccc(=[N+](C)C)cc-3sc2c1 | –
2 | – | Active | 4.17 | COc1ccc2cc3[n+](cc2c1OC)CCc1cc2c(cc1-3)OCO2 [BERBERINE] | Activity [9]: Active
3 | – | Active | 3.63 | COc1cc2c(cc1OC)-c1cc3ccc(OC)c(OC)c3c[n+]1CC2 [PALMITINE] | –

The next lines start with the compound.

Row | Structure (SMILES) | inhibition [1] | Activity [2] | pIC50 [5] | other results
4 | CC(=O)Oc1c(C)c(C)c2c(c1C)CC[C@@](C)(CCC[C@H](C)CCC[C@H](C)CCCC(C)C)O2 | inactive | – | – | –
5 | Cc1c(C)c2c(c(C)c1O)CC[C@@](C)(CCC[C@H](C)CCC[C@H](C)CCCC(C)C)O2 | inactive | – | – | –
6 | Cc1c(C)c2c(c(C)c1OC(=O)CCC(=O)O)CCC(C)(C)O2 | inactive | – | – | –
7 | O=C(O)C(=O)Nc1sc2c(c1C(=O)O)CCNC2 | – | inactive | – | –
8 | Cc1c(C)c2c(c(C)c1OC(=O)CCC(=O)O)CC[C@@](C)(CCC[C@H](C)CCC[C@H](C)CCCC(C)C)O2 [(+)-ALPHA-TOCOPHERYL SUCCINATE] | – | inactive | 4.70 | pIC50 [3]: 4.41; Activity [4]: inactive; pIC50 [6]: 4.34; inhibition [7]: Active; pIC50 [8]: 4.60

— ChEMBL document CHEMBL4261523, “PAIN-less identification and evaluation of small molecule inhibitors against protein tyrosine phosphatase 1B” (Medchemcomm, 2017)
